Shown are actives, neighbours in structure and some others; about 3.5% of the full set was active somewhere.
RGS4 inh: inhibitors of human RGS4; HEK293 M3R/RGS4 inducible, Fluo-4 calcium flux; active compounds read high; triggered by carbachol at its EC20; B-score at 10 µM; hit rate 0.45% among 310,000; AID 463165;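 active = B-score, a plate-corrected calcium signal, over three deviations above library mean, with baseline fluorescence within five deviations of library mean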;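 also: RGS4 expression induced by doxycycline in cells with stable M3 receptor; B-score is computed from the integrated fluorescence ratio over baseline after carbachol; higher B-score means a larger calcium signal and so more RGS4 inhibition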
Target sequence (P49798 whole entry, looked up): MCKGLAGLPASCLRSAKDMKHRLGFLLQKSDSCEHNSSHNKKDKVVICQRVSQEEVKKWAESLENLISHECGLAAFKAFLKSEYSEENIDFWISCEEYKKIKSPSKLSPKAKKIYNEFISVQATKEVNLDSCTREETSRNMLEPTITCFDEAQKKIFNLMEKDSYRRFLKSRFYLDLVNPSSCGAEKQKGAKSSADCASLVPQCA
MrgX1 agonist: activates human MrgX1 receptor signaling; MrgX1-HEK293 cells, Fluo-4 calcium fluorescence, agonist mode; active compounds read high; AID 588627; B-score at 10 µM; hit rate 0.44% among 310,000;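 active = calcium response B-score plate-corrected fluorescence ratio at least 3 library SD, with starting fluorescence B-score inside 5 SD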
Target sequence (Q96LB2 whole entry, looked up): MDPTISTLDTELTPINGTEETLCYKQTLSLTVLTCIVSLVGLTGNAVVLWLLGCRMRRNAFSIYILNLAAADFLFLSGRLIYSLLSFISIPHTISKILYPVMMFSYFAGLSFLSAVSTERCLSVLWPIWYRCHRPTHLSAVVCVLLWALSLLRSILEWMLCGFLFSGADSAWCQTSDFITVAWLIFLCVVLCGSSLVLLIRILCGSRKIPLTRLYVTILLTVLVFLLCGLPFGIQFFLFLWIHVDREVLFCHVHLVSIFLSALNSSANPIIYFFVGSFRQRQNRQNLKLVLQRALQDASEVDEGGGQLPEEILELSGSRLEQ
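Material – MrgX1-expressing HEK293 cells · Input – 15,000 cells seeded per well · Dosing – compound as first of three additions · Times – overnight seeding, then 1 h dark dye loading · Measured by – kinetic Fluo-4 NW fluorescence of intracellular calcium · Read-out – B-scored fluorescence response ratio · Benchmarks – positive and negative control wells on each plate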
MrgX1 allo act: allosterically activates human MrgX1 receptor signaling; Q96LB2; MrgX1-HEK293, Fluo-4 calcium flux, FDSS; active compounds read high; B-score at 10 µM; hit rate 0.63% among 310,000; AID 588675;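 active = plate-corrected calcium response at least 3 library SD above typical, normal starting fluorescence, not activating the receptor alone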;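 also: compound read alongside a low EC10 to EC30 dose of BAM8-22 agonist; peak minus trough fluorescence over baseline measured at the second addition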
RGS4 act: RGS4 potentiation or activation; hit rate 0.92% among 310,000; B-score at 10 µM; HEK293 M3R/inducible RGS4, carbachol calcium flux Fluo4; active compounds read low;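 active = B-score of the integrated calcium signal more than 4 SD below the library mean, with starting fluorescence not abnormally high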;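 also: negative B-score means reduced calcium response which marks RGS4 activation or potentiation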
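Assay system: Inducible-RGS4 HEK293 cells carrying M3 receptor | Schedule: Compound preincubation 20 min at room temperature before agonist | Signal: Kinetic calcium fluorescence imaging with Fluo4-AM dye, 2 µM | Read-out basis: B score from integrated fluorescence ratio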
MrgX1 antag: human MrgX1 receptor antagonism, primary screen; B-score at 10 µM; MRGX1-HEK293 calcium flux, Fluo-4, BAM8-22 antagonism; active compounds read low; AID 588676; hit rate 1.3% among 310,000;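 active = calcium-response B-score plate-corrected more than 3 library SD below zero, starting fluorescence within 5 deviations, no agonist response on first addition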;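 also: peak minus trough fluorescence over baseline after final BAM8-22 challenge near maximal dose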
MrgX1 antag conf: reconfirmed antagonist of human MrgX1 receptor signaling. hit rate 19% among 2,300. remaining BAM8-22 calcium response % of control (active compounds read low), % at 10 µM. AID 602420. shares compounds with MrgX1 antag. MrgX1-HEK293, BAM8-22 calcium flux, Fluo-4; active compounds read low;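 active = remaining agonist calcium response no higher than 100% minus 3 SD of agonist-only control wells, with starting fluorescence near control levels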;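 also: agonist BAM8-22 given at a near maximal EC90 to ECmax level; peak minus minimum fluorescence divided by baseline after agonist addition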
HEK293 Ca flux: counter-screen for MrgX1 antagonists: effect in parental HEK293 cells | AID 624111 | shares compounds with MrgX1 antag | hit rate 2% among 4,000 | Fluo-4 calcium fluorescence, FDSS | fluorescence ratio F(max-min)/F0 at 10 µM;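 active = duplicate-averaged calcium fluorescence ratio at least three times the standard deviation of buffer wells, a nonspecific response in parental cells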
HEK293 Ca counter: activity in parental HEK293 cells without MrgX1; shares compounds with MrgX1 antag; parental HEK293 calcium flux, Fluo-4 fluorescence ratio; active compounds read high; AID 624114; hit rate 0.4% among 4,000; fluorescence ratio F(max-min)/F0 at 10 µM;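 active = calcium fluorescence ratio, averaged over duplicates, at least 3 SD of the buffer-well ratio, meaning a nonspecific response in receptor-free cells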;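 also: untransfected parental HEK293 lacking MrgX1 used as counterscreen for MrgX1 allosteric activators; fluorescence change taken during the second addition on a kinetic imager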
HEK293 Ca cntr2: activity in parental HEK293 cells lacking MrgX1 receptor; shares compounds with MrgX1 antag; Fluo-4 calcium fluorescence (FDSS); active compounds read high; fluorescence ratio F(max-min)/F0 at 10 µM; hit rate 8.7% among 4,000; AID 624115;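 active = calcium fluorescence ratio at least three times the spread of buffer wells, meaning a non-specific response in parental cells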
* = called active by the depositor; i = inactive; · = not tested or not shown.

SMILES | RGS4 inh | MrgX1 agonist | MrgX1 allo act | RGS4 act | MrgX1 antag | MrgX1 antag conf | HEK293 Ca flux | HEK293 Ca counter | HEK293 Ca cntr2
CCOc1ncccc1C(=O)Nc1nnc(C)s1 | i | i | i | i | -4.8* | i | i | i | i
CCOC(=O)N1CCN(C2CC(=O)N(c3ccc(F)cc3)C2=O)CC1 (stereo unspecified) | i | i | i | i | -5.9* | i | i | i | i
CSc1nnc(NC(=O)c2nc(S(=O)(=O)Cc3ccccc3)ncc2Cl)s1 | i | i | i | i | -4.7* | 71%* | i | i | i
CN(C(=O)CO/N=C/c1ccc(Cl)cc1)c1ccccc1 | i | i | i | i | i | · | · | · | ·
Nc1nc2n(n1)C(c1ccco1)CC(c1ccc(Cl)cc1)N2 (stereo unspecified) | i | i | i | i | -6.3* | i | i | i | i
CCCCN(C)CCCNC(=O)C1(O)c2ccccc2NC(=O)N1c1ccc(Cl)cc1 (stereo unspecified) | i | i | i | i | i | · | · | · | ·
CCOc1nc(Nc2ccc(OC)c(Cl)c2)nc(OCC)n1 | i | i | i | i | -4.8* | i | i | i | i
CCN(CC(=O)NC(C)(C)C)Cc1cc(=O)n2c(-c3ccccc3)csc2n1 | i | i | i | i | -4.7* | i | i | i | i
CCN(CC(=O)Nc1c(F)cccc1F)C(=O)C1CC(=O)N(c2ccccc2OC)C1 (stereo unspecified) | i | i | i | i | i | · | · | · | ·
CCn1c(SCC(=O)N2CCC(C)CC2)nc2c(c1=O)SCC2 | i | i | i | i | i | · | · | · | ·
COc1ccc2nc(-c3ccc(F)cc3)sc2c1 | i | i | i | i | -4.6* | i | i | i | i
COc1ccc(-c2nc3ccccc3c(=O)n2CCOc2c(C)cccc2C)cc1 | i | i | i | i | -4.6* | i | 0.2* | i | i
COc1ccc(S(=O)(=O)NCCc2c[nH]c3ccc(Cl)cc23)cc1 | i | i | i | i | i | · | · | · | ·
O=C(Nc1ccc(Cl)cc1)N(Cc1cccnc1)Cc1ccco1 | i | i | i | i | -5.7* | i | i | i | i
COc1cc(/C=C/C(=O)O)cc(S(=O)(=O)N2CCN(S(=O)(=O)c3ccc(Cl)cc3)CC2)c1OC | i | i | i | i | i | · | · | · | ·
CCN(CC)C(=O)n1c(Cc2ccccc2)nc2ccccc21 | i | i | i | i | i | · | · | · | ·
O=c1[nH]c2ccccc2nc1-c1ccccc1 | i | i | i | i | i | · | · | · | ·
FC(F)C(F)(F)c1cc(-c2ccc(Cl)cc2)n[nH]1 | i | i | i | i | -6.7* | i | i | i | i
COc1ccccc1C1CC(c2c(-c3ccccc3)c3cc(Cl)ccc3[nH]c2=O)=NN1S(C)(=O)=O (stereo unspecified) | · | i | i | · | i | · | · | · | ·
O=C(COC(=O)CC1Sc2ccccc2NC1=O)NCc1ccccc1 (stereo unspecified) | i | i | i | i | -11* | i | i | i | i
Cc1ccccc1C(=O)Oc1cc(N)n(S(C)(=O)=O)n1 | i | i | i | i | i | · | · | · | ·
